Data: ChEMBL document CHEMBL1123879, “Synthesis and antiarrhythmic activity of novel 3-alkyl-1-[omega-[4-[(alkylsulfonyl)amino]phenyl]-omega- hydroxyalkyl]-1H-imidazolium salts and related compounds” (J Med Chem, 1987)

Experiments:
Canis familiaris [1] = species: Canis familiaris; experiment: Maximum observed change in ADP95 from control value was determined in isolated canine cardiac uM; type: functional, Canis lupus familiaris
Summary of the method: (§1)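 Canine cardiac Purkinje fibres in gassed physiological saline (95% O2–5% CO2, pH 7.35–7.40) at 36 ± 0.5 °C. Paced at 1.0 Hz with 2 ms pulses at twice diastolic threshold. Intracellular microelectrode recording after up to 1 h of stabilisation; 30 min exposure per concentration; one compound per fibre, with vehicle controls. Readout is concentration giving a 20% change in APD95, or maximal APD95 change; log mean with 90% CI when n > 2.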

Canis familiaris [2] = species: Canis familiaris; experiment: Maximum observed change in FRP from control was determined in isolated canine ventricular muscle fibers at a concentration of 100 uM; type: functional, Canis lupus familiaris, Muscle tissue
Summary of the method: (§2)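 Canine right ventricular papillary muscle strips superfused with O2/CO2-gassed saline at 36 ± 0.5 °C. Bipolar electrogram recording. Stimulated at 4× diastolic threshold (2 ms pulses), equilibrated 60 min. FRP measured at 1000 ms cycle length by S2 after every tenth S1 at shortening intervals. Cumulative concentrations; one compound per strip, with vehicle controls. Readout is concentration giving a 20% FRP change, or maximal change; log mean with 90% CI when n > 2.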

Canis familiaris [3] = species: Canis familiaris; experiment: (§3) Concentration that causes 20% increase in ADP95 (action potential duration at 95% repolarization) was determined on isolated canine cardiac Purkinje fibers; type: functional, Canis lupus familiaris, Purkinje fiber; summary of the method: as §1
Canis familiaris [4] = species: Canis familiaris; experiment: (§4) Concentration that causes 20% increase in functional refractory period (FRP) was determined on isolated canine ventricular muscle fibers; parameters: species or system Canis lupus familiaris, Muscle tissue; summary of the method: as §2
Canis familiaris [5] = species: Canis familiaris; experiment: as §4; settings: Canis lupus familiaris; Muscle tissue; summary of the method: as §2
Canis familiaris [6] = species: Canis familiaris; experiment: as §3; type: functional; settings: Canis lupus familiaris; Purkinje fiber; summary of the method: as §1
Canis familiaris [7] = experiment: In vivo intraduodenal activity in mongrel dogs was assessed by % change in heart rate (10 mg/kg administered intradermally); type: functional, Canis lupus familiaris; settings: in the assay text read “intraduodenally” for “intradermally”
Summary of the method: (§5)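 Healthy dogs (8–20 kg) of either sex, pentobarbital 30 mg/kg iv, ventilated, temperature held at 36 ± 0.5 °C. Compound given intraduodenally as suspension in 0.5% tragacanth. HR, BP and FRP measured at 45 min postdose; second dose if FRP/conduction change below 12%. Active dose means FRP change ≥ 12%; HR and BP given as % change, mean ± SEM.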

Canis familiaris [8] = experiment: In vivo intraduodenal activity in mongrel dogs was assessed by % change in blood pressure (10 mg/kg administered intradermally); type: functional, Canis lupus familiaris, Artery; settings: in the assay text read “intraduodenally” for “intradermally”; summary of the method: as §5
[9] = Canis lupus familiaris, Muscle tissue

CC[n+]1ccn(CC(=O)c2ccc(NS(C)(=O)=O)cc2)c1.[Cl-]
Max delta APD95 (Canis familiaris [1]): 26%
Max delta FRP (Canis familiaris [2]): 26%
Activity (Canis familiaris [3]): 49.4 µM
Activity (Canis familiaris [4]): 28.2 µM

C[n+]1ccn(CC(O)c2ccc(NS(C)(=O)=O)cc2)c1 (stereo not drawn)
Max delta APD95 (Canis familiaris [1]): 55%
Max delta FRP (Canis familiaris [2]): 24%
Activity (Canis familiaris [3]): 0.6 µM
Activity (Canis familiaris [4]): 8.7 µM

C[n+]1ccn(C[C@H](O)c2ccc(NS(C)(=O)=O)cc2)c1.[Cl-]
Max delta APD95 (Canis familiaris [1]): 58%
Max delta FRP (Canis familiaris [2]): 25%
Activity (Canis familiaris [3]): 0.3 µM
Activity (Canis familiaris [4]): 14 µM

CC(C)[n+]1ccn(CC(=O)c2ccc(NS(C)(=O)=O)cc2)c1.[Cl-]
Activity (Canis familiaris [5]): Not recorded
Max delta APD95 (Canis familiaris [1]; Canis lupus familiaris): Minimal effects
Max delta FRP (Canis familiaris [2]): 14%
Activity (Canis familiaris [6]): Not recorded

CC[n+]1ccn(CC(O)c2ccc(NS(C)(=O)=O)cc2)c1.[Cl-] (stereo not drawn)
Max delta APD95 (Canis familiaris [1]): 65%
Max delta FRP (Canis familiaris [2]): 26%
Activity (Canis familiaris [3]): 6.2 µM
Activity (Canis familiaris [4]): 28.2 µM

C[n+]1ccn(CC(=O)c2ccccc2)c1.[Br-]
Activity (Canis familiaris [5]): Not recorded
Max delta FRP (Canis familiaris [2]; [9]): Minimal effects
Activity (Canis familiaris [3]): 69 µM

C[n+]1ccn(C[C@@H](O)c2ccc(NS(C)(=O)=O)cc2)c1.[Cl-]
Max delta APD95 (Canis familiaris [1]): 74%
Max delta FRP (Canis familiaris [2]): 31%
Activity (Canis familiaris [3]): 0.7 µM
Activity (Canis familiaris [4]): 7.5 µM

C[n+]1ccn(CC(O)c2ccccc2)c1.[Br-] (stereo not drawn)
Max delta APD95 (Canis familiaris [1]): 12%
Max delta FRP (Canis familiaris [2]): 22%
Activity (Canis familiaris [4]): 50 µM
Activity (Canis familiaris [6]): Not recorded

Cc1c(C)[n+](C)c(C)n1CC(=O)c1ccc(NS(C)(=O)=O)cc1.[Cl-]
Max delta APD95 (Canis familiaris [1]; Canis lupus familiaris): Minimal effects
Max delta FRP (Canis familiaris [2]): 26%
Activity (Canis familiaris [4]): 15.8 µM
Activity (Canis familiaris [6]): Not recorded

CCS(=O)(=O)Nc1ccc(C(O)Cn2cc[n+](C)c2)cc1.[Cl-] (stereo not drawn)
Max delta APD95 (Canis familiaris [1]): 27%
Max delta FRP (Canis familiaris [2]): 27%
Activity (Canis familiaris [3]): 30 µM
Activity (Canis familiaris [4]): 14.5 µM

C[n+]1ccn(CCCc2ccc(NS(C)(=O)=O)cc2)c1.O=P([O-])(O)O
Activity (Canis familiaris [5]): Not recorded
Max delta APD95 (Canis familiaris [1]): 47%
Max delta FRP (Canis familiaris [2]): 13%
Activity (Canis familiaris [3]): 7.2 µM

C[n+]1ccn(CC(=O)c2ccc(NS(=O)(=O)C(F)(F)F)cc2)c1
Activity (Canis familiaris [5]): Not recorded
Max delta APD95 (Canis familiaris [1]; Canis lupus familiaris): Minimal effects
Max delta FRP (Canis familiaris [2]; [9]): Minimal effects
Activity (Canis familiaris [6]): Not recorded

Cc1n(CC(=O)c2ccc(NS(C)(=O)=O)cc2)cc[n+]1C.[Cl-]
Max delta APD95 (Canis familiaris [1]): 33%
Max delta FRP (Canis familiaris [2]): 32%
Activity (Canis familiaris [3]): 24.8 µM
Activity (Canis familiaris [4]): 14.7 µM

CCCCCCC[n+]1ccn(CC(O)c2ccc(NS(C)(=O)=O)cc2)c1.O=P([O-])(O)O (stereo not drawn)
Heart rate (Canis familiaris [7]): -10%
Max delta APD95 (Canis familiaris [1]): 50%
Max delta FRP (Canis familiaris [2]): 24%
Blood pressure (Canis familiaris [8]): 6%
Activity (Canis familiaris [3]): 2.8 µM
Activity (Canis familiaris [4]): 9 µM

C[n+]1ccn(CC(O)c2ccc(NS(=O)(=O)C(F)(F)F)cc2)c1 (stereo not drawn)
Activity (Canis familiaris [5]): Not recorded
Max delta APD95 (Canis familiaris [1]; Canis lupus familiaris): Minimal effects
Max delta FRP (Canis familiaris [2]; [9]): Minimal effects
Activity (Canis familiaris [6]): Not recorded

C[n+]1ccn(CCC(=O)c2ccc(NS(C)(=O)=O)cc2)c1.[Cl-]
Heart rate (Canis familiaris [7]): -2%
Max delta APD95 (Canis familiaris [1]): 26%
Max delta FRP (Canis familiaris [2]): 29%
Blood pressure (Canis familiaris [8]): 6%
Activity (Canis familiaris [3]): 38.3 µM
Activity (Canis familiaris [4]): 17.8 µM

C[n+]1ccn(CCC(O)c2ccc(NS(C)(=O)=O)cc2)c1.[Cl-] (stereo not drawn)
Max delta APD95 (Canis familiaris [1]; Canis lupus familiaris): Minimal effects
Max delta FRP (Canis familiaris [2]): 20%
Activity (Canis familiaris [4]): 100 µM
Activity (Canis familiaris [6]): Not recorded

CCS(=O)(=O)Nc1ccc(C(=O)Cn2cc[n+](C)c2)cc1.[Cl-]
Max delta APD95 (Canis familiaris [1]): 33%
Max delta FRP (Canis familiaris [2]): 26%
Activity (Canis familiaris [3]): 29 µM
Activity (Canis familiaris [4]): 40 µM

CC(C)[n+]1ccn(CC(O)c2ccc(NS(C)(=O)=O)cc2)c1 (stereo not drawn)
Activity (Canis familiaris [5]): Not recorded
Max delta APD95 (Canis familiaris [1]; Canis lupus familiaris): Minimal effects
Activity (Canis familiaris [6]): Not recorded
